Laboratory results taken from ChEMBL document CHEMBL4311975, “Exploration of the antibiotic potentiating activity of indolglyoxylpolyamines” (Eur J Med Chem, 2019).
In brackets after ≈: the same amount, converted by molar mass.

Key:
[1] = system: Staphylococcus aureus; assay: Antibacterial activity against Staphylococcus aureus ATCC 25923 assessed as growth inhibition incubated for 18 hrs by broth dilution method; type: functional; details: ATCC 25923, 18 h
How it was run: (§1)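 Broth microdilution following CA-SFM recommendations. Inoculum was 10^5 CFU in Mueller-Hinton broth with two-fold serial drug dilutions. Plates were incubated 18 h at 37 °C. MIC was the lowest concentration giving complete inhibition of visible growth. Values are means, n = 3.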

[2] = system: Staphylococcus intermedius; assay: Antibacterial activity against Staphylococcus intermedius 1051997 assessed as growth inhibition incubated for 18 hrs by broth dilution method; type: functional; details: Staphylococcus intermedius, 1051997, 18 h; how it was run: as §1
[3] = system: Pseudomonas aeruginosa; assay: Antibacterial activity against Pseudomonas aeruginosa ATCC 27853 assessed as growth inhibition incubated for 18 hrs by broth dilution method; type: functional; details: ATCC 27853, 18 h; how it was run: as §1
[4] = system: Escherichia coli; assay: Antibacterial activity against Escherichia coli ATCC 25922 assessed as growth inhibition incubated for 18 hrs by broth dilution method; type: functional; details: ATCC 25922, 18 h; how it was run: as §1
[5] = system: Klebsiella pneumoniae; assay: Antibacterial activity against Klebsiella pneumoniae ATCC 700603 assessed as growth inhibition incubated for 18 hrs by resazurin dye based assay; type: functional; details: Klebsiella pneumoniae, 700603, 18 h
How it was run: (§2)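 Overnight cultures were diluted 40-fold in MHB and grown 1.5–2 h at 37 °C to mid-log phase. Cells were added at 5×10^5 CFU/mL final to two-fold compound dilutions (0.008–32 μg/mL final), in duplicate, for 18 h at 37 °C. Resazurin (0.001% final) was added for 2 h and MIC read by eye. Means, n = 2.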

[6] = system: Acinetobacter baumannii; assay: Antibacterial activity against Acinetobacter baumannii ATCC 19606 assessed as growth inhibition incubated for 18 hrs by resazurin dye based assay; type: functional; details: ATCC 19606 = CIP 70.34 = JCM 6841, 18 h; how it was run: as §2
[7] = system: Candida albicans; assay: Antifungal activity against Candida albicans ATCC 90028 assessed as growth inhibition incubated for 36 hrs by resazurin dye based assay; type: functional; details: ATCC 90028, 36 h
How it was run: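 Yeast was grown 3 days on YPD agar at 30 °C. Colonies were suspended and diluted in YNB broth to 2.5×10^3 CFU/mL, then added to two-fold compound dilutions (0.008–32 μg/mL final), in duplicate. Plates stood 36 h at 35 °C without shaking. Means, n = 2.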

[8] = system: Cryptococcus neoformans; assay: Antifungal activity against Cryptococcus neoformans ATCC 208821 assessed as growth inhibition incubated for 36 hrs by resazurin dye based assay; type: functional; details: ATCC 208821, 36 h
How it was run: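 Cryptococcus was grown 3 days on YPD agar at 30 °C, suspended, and diluted in YNB broth to 2.5×10^3 CFU/mL. Cells were exposed to 0.008–32 μg/mL compound (final), in duplicate, for 36 h at 35 °C without shaking. Resazurin (0.006% final) was added for a further 3 h. MIC was read from absorbance at OD570–600. Means, n = 2.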

[9] = system: Pseudomonas aeruginosa; assay: Potentiation of doxycycline-induced antibacterial activity against Pseudomonas aeruginosa ATCC 27853 assessed as concentration required to restore 2 ug/ml doxycycline activity measured after 18 hrs; type: functional
How it was run: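 Inoculum was 5×10^5 CFU in MHB with two-fold serial dilutions of adjuvant plus fixed doxycycline at 2 μg/mL. […] Repeated independently in triplicate.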

[10] = system: L6; assay: Cytotoxicity against rat L6 cells measured after 72 hrs by alamar blue assay; type: cell-based; details: L6, 72 h
How it was run: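 Rat L6 myoblasts, 4×10^4/well in RPMI 1640 with L-glutamine and 10% FBS, received seven 3-fold dilutions (90 to 0.123 μg/mL) for 72 h. Alamar Blue was added for 2 h and fluorescence read at ex 536/em 588 nm. Podophyllotoxin served as reference. Means, n = 2.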

[11] = Cytotoxicity against human HEK293 cells measured after 20 hrs by resazurin dye based fluorescence assay; type: cell-based
How it was run: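 HEK293 cells, 5,000/well in DMEM with 10% FBS, were exposed to compound for 20 h at 37 °C, 5% CO2. Resazurin (100 μM final) was added for 3 h, then fluorescence read at ex 560/em 590. Signal was normalised to tamoxifen (74 μg/mL, 0%) and untreated growth (100%), and CC50 came from dose-response fitting. Top dose 32 μg/mL. Means, n = 2.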

[12] = Hemolytic activity against Sprague-Dawley rat RBC assessed as release of hemoglobin at 50 uM incubated for 1 hr relative to control; type: ADME, cell-based, Erythrocyte; details: red blood cells (erythrocytes), read-out: Activity
How it was run: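 Fresh Sprague-Dawley rat erythrocytes were washed in saline and resuspended at 2% v/v. Cells were incubated with compound in DMSO/PBS for 1 h at 37 °C, then centrifuged at 200 g, and supernatant absorbance read at 540 nm. Results were normalised to DMSO/PBS (0%) and 0.1% Triton X-100 (100%). Single-point testing used 50 μM; HC50 came from 10-point curves. Means of three experiments.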

| SMILES | MIC [1] [µM] | MIC [2] [µM] | MIC [3] [µM] | MIC [4] [µM] | MIC [5] [µM] | MIC [6] [µM] | MIC [7] [µM] | MIC [8] [µM] | Activity [9] [µM] | IC50 [10] [µM] | CC50 at 20 h [11] [µM] | hemolysis at 1 h, 50 µM [12] [%] |
| --- | --- | --- | --- | --- | --- | --- | --- | --- | --- | --- | --- | --- |
| COC(=O)c1ccc2c(C(=O)C(=O)NCCCNCCCCNCCCNC(=O)C(=O)c3c[nH]c4cc(C(=O)OC)ccc34)c[nH]c2c1.O=C(O)C(F)(F)F.O=C(O)C(F)(F)F | > 200 | 12.5 | > 200 | > 200 | > 36 | > 36 | > 36 | 9 | 25 | 63.6 | > 36 | 0.6 |
| COc1ccc2c(C(=O)C(=O)NCCCNCCCCNCCCNC(=O)C(=O)c3c[nH]c4cc(OC)ccc34)c[nH]c2c1 | > 100 | > 100 | > 100 | > 100 | > 38.4 | > 38.4 | > 38.4 | 19.2 (≈ 11.6 µg/mL) | 50 | 54 | > 38.4 | 0 |
| O=C(NCCCNCCCCNCCCNC(=O)C(=O)c1c[nH]c2cccc(F)c12)C(=O)c1c[nH]c2cccc(F)c12 | > 70 | 35 (≈ 20.3 µg/mL) | 140 (≈ 81.3 µg/mL) | 100 (≈ 58.1 µg/mL) | > 55.1 | > 55.1 | > 55.1 | > 55.1 | 35 | 167 | > 55 | 0.3 |
| COc1cc([C@@H]2c3cc4c(cc3[C@H](O)[C@H]3COC(=O)[C@H]23)OCO4)cc(OC)c1OC [PODOFILOX] |  |  |  |  |  |  |  |  |  | 0.018 |  |  |
| COc1ccc2[nH]cc(C(=O)C(=O)NCCCNCCCCNCCCNC(=O)C(=O)c3c[nH]c4ccc(OC)cc34)c2c1 | 100 (≈ 60.5 µg/mL) | 50 (≈ 30.2 µg/mL) | > 200 | > 200 | > 38.4 | > 38.4 | > 38.4 | 19.2 (≈ 11.6 µg/mL) | 12.5 | 56 | > 38.4 | 0 |
| O=C(NCCCNCCCCNCCCNC(=O)C(=O)c1c[nH]c2ccc(Cl)cc12)C(=O)c1c[nH]c2ccc(Cl)cc12.O=C(O)C(F)(F)F.O=C(O)C(F)(F)F | > 200 |  | > 100 | > 200 | > 38 | > 38 | 38 | > 38 | 14.9 | 19.8 | 4.73 | 0 |

Further lines, with some results ahead:

| MIC [1] [µM] | MIC [2] [µM] | MIC [3] [µM] | MIC [4] [µM] | MIC [5] [µM] | MIC [6] [µM] | MIC [7] [µM] | MIC [8] [µM] | SMILES | Activity [9] [µM] | IC50 [10] [µM] | CC50 at 20 h [11] [µM] | hemolysis at 1 h, 50 µM [12] [%] |
| --- | --- | --- | --- | --- | --- | --- | --- | --- | --- | --- | --- | --- |
| 6.25 | 3.12 | 100 | 50 | 38.1 | 38.1 | 38.1 | 4.8 | O=C(NCCCNCCCCNCCCNC(=O)C(=O)c1c[nH]c2cc(Cl)ccc12)C(=O)c1c[nH]c2cc(Cl)ccc12.O=C(O)C(F)(F)F.O=C(O)C(F)(F)F | 6.25 | 33.2 | 19.1 | 11.6 |
| 25 | > 200 | 100 | 200 | > 40 | > 40 | > 40 | 10 | Cc1ccc2[nH]cc(C(=O)C(=O)NCCCNCCCCNCCCNC(=O)C(=O)c3c[nH]c4ccc(C)cc34)c2c1.O=C(O)C(F)(F)F.O=C(O)C(F)(F)F | 6.25 | 63.8 | > 40 | 0.3 |
| 50 | 50 | 200 | 100 | 35.2 | > 35.2 | 35.2 | 4.4 | O=C(NCCCNCCCCNCCCNC(=O)C(=O)c1c[nH]c2cc(C(F)(F)F)ccc12)C(=O)c1c[nH]c2cc(C(F)(F)F)ccc12.O=C(O)C(F)(F)F.O=C(O)C(F)(F)F | 100 | 31.4 | 3.36 | 3.2 |
